MEKK2mut PB1 HTS – signal of MEK5 binding to mutant human MEKK2 PB1 domain; bead flow cytometry, Alexa488-MEK5 binding to MEKK2 mutant; percent response, % at 10 µM; 290,000 tested, 0.35% active; AID 1530; in the data active = percent response above about 24%, passing the limit was not always enough
MEKK3 PB1 HTS – modulators (inhibitors or enhancers) of MEK5 binding to human MEKK3 PB1 domain; Q99759; bead-based flow cytometry, Alexa488-MEK5 binding to MEKK3; actives lie on both sides; 0 = blocked by unlabeled MEK5, 100 = vehicle; binding response (% of control), % at 10 µM; 290,000 tested, 1.4% active; AID 1529;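 active = binding response more than 3 SD above or below the average of its plate-row segment, actives on both sides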;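 note: Alexa488 bead fluorescence after subtracting the streptavidin-only scavenger bead signal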
Target sequence (Q99759 whole entry, looked up, the tested form may be a part): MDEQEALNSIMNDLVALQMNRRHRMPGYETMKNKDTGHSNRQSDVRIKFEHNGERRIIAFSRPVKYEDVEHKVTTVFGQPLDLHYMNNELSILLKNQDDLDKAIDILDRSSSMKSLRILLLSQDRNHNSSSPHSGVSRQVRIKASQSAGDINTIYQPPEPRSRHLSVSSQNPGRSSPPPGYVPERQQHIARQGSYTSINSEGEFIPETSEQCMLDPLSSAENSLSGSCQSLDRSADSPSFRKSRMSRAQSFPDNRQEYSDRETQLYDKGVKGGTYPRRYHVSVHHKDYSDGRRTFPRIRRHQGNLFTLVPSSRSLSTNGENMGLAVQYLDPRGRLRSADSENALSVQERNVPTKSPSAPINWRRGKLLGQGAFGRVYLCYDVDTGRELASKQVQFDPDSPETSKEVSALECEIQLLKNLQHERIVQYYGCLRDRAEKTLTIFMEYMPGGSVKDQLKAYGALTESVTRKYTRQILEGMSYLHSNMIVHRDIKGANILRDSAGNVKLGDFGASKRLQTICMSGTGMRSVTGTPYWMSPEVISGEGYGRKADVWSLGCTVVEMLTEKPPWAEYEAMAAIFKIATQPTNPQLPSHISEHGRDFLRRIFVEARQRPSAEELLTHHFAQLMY
MEKK2wt PB1 HTS – raises or lowers MEK5 binding to wildtype human MEKK2 PB1 domain; Q9Y2U5; bead flow cytometry, Alexa488-MEK5 binding to MEKK2 WT; actives lie on both sides; binding response (% of control), % at 10 µM; 290,000 tested, 1.1% active; AID 1531; in the data active = binding response below about 67% or above about 130%
Arrestin-AP2 inh – inhibitors of human beta-arrestin and AP2 interaction; 340,000 tested, 0.31% active; FITC-arrestin peptide / GST-AP2 beads, flow cytometry; AP2 beta2 appendage carries R879A mutation; AID 504490; inhibition, % at 10 µM;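 active = inhibition above a set limit, near 3 SD of compounds lacking own fluorescence, cut at about 54% in these data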;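 note: plate controls were DMSO wells for no effect and 5 µM unlabelled arrestin peptide for full effect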
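Material – AP2 appendage R879A on GSH beads · Buffer or medium – PBS with 0.05% Tween 20 and 0.1% BSA · Probe or stimulus – fluorescein-tagged arrestin peptide at 50 nM final · Incubation – compound with beads 12 min RT, then probe 1 h RT · Detection – high-throughput flow cytometry of beads, ex 488, em 535 nm · Evaluation – percent response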
MEKK2wt confirm – raises or lowers MEK5 binding to wildtype human MEKK2, retest; shares compounds with MEKK3 PB1 HTS; bead flow cytometry, Alexa488-MEK5 binding to MEKK2 WT; actives lie on both sides; binding response (% of control), % at 10 µM; 5,900 tested, 2.4% active; AID 1892; in the data active = binding response below about 16% or above about 210%; inactive = in between
MEKK2mut confirm – signal of MEK5 binding to mutant human MEKK2, retest | shares compounds with MEKK3 PB1 HTS | bead flow cytometry, Alexa488-MEK5 binding to MEKK2 mutant | percent response, % at 10 µM | 5,900 tested, 2% active | AID 1893; in the data active = percent response mostly above about 71%, no sharp cut-off; inactive = mostly below about 38%;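 note: higher means compound restores mutant binding toward wildtype level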
MEKK3 confirm – MEKK3-MEK5 PB1 inhibition, single concentration confirmation | 5,900 tested, 1.8% active | bead flow cytometry, Alexa488-MEK5 binding to MEKK3; active compounds read low | shares compounds with MEKK3 PB1 HTS | AID 1894 | binding response (% of control), % at 10 µM;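 active = binding response below 72% of control, or above a set upper limit, though filed actives all read lower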;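 note: 100% = DMSO only wells and 0% = binding blocked by excess unlabeled MEK5; lower values mean stronger disruption of MEK5 binding to MEKK3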
Arr AP2 CP1 – human beta-arrestin and AP2 interaction inhibition, cherry pick; inhibition, % at 10 µM; 1,300 tested, 2% active; AID 504908; shares compounds with Arrestin-AP2 inh; GST-AP2 beads, FITC arrestin peptide binding, flow cytometry; GST-fused beta2-adaptin appendage, R879A mutant;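 active = inhibition above a set limit, roughly 3 SD of non-fluorescent compound noise, cut at about 38% in these data; inactive = inhibition at or below that limit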;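 note: loss of bead fluorescence from 50 nM FITC arrestin peptide bound to appendage; 0% = negative control wells and 100% = excess unlabelled arrestin peptide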
GST-FITC bead – disrupts GST binding to glutathione beads, arrestin-AP2 artifact; shares compounds with Arrestin-AP2 inh; GST-fluorescein binding to GSH beads, fluorescence, counter-screen; inhibition, % at 10 µM; 1,300 tested, 2% active; AID 588338;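 active = inhibition above 50%, about 3 SD of the inhibition seen with non-fluorescent compounds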;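 note: fluorescein maleimide labelled GST captured on 4 micron glutathione beads; higher means more loss of bead fluorescence from quenching or blocked binding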
* = called active by the depositor; nt = no result shown; [ ] = another dose, or the depositor's remark. Hits are enriched below; roughly 2.3% of the tested compounds scored in any of these assays.

SMILES	MEKK2mut PB1 HTS	MEKK3 PB1 HTS	MEKK2wt PB1 HTS	Arrestin-AP2 inh	Arr AP2 CP1	GST-FITC bead	others
CCc1nnc(NC(=O)Cc2cc(OC)c(OC)c(OC)c2)s1	-2	93	90	71*	-7	-4
COc1cc2c(cc1NC(=O)Nc1ccc(F)cc1)oc1ccccc12	2	107	115	-2	-11	-7
CC(C)CCC1(CCO)C(=O)N=C(N)NC1=O (configuration not stated)	nt	nt	nt	0	nt	nt
CC(C)NC(=O)NC(=O)CSc1nnc(C(F)(F)F)n1C	-6	88	89	66*	-3	-7
Cc1ccc(-c2nc3ccccc3s2)cc1NC(=O)c1ccc2c(c1)OCO2	-21	1.0*[inhibitor]	-2.0*[inhibitor]	58*	-18	-11	MEKK2wt confirm=102;MEKK2mut confirm=0;MEKK3 confirm=106
Cc1ccc(N2C(=N)/C(=C3/Nc4ccccc4S3)C(c3ccccc3)C2=O)cc1 (configuration not stated)	2	100	101	56*	1	-3
COc1ccc(CCNCC(O)Cn2c3ccccc3c3ccccc32)cc1OC (configuration not stated)	23	106	159*	58*	1	4	MEKK2wt confirm=165;MEKK2mut confirm=36;MEKK3 confirm=111
Cc1cc(C(=O)COc2ccc3ccc(=O)oc3c2)c(C)n1Cc1cccs1	0	142*	105	94*	-9	7	MEKK2wt confirm=96;MEKK2mut confirm=-4;MEKK3 confirm=98
CCOc1ccc(NC(=O)N2CCC(NC(=O)C(Cc3ccccc3OC)NC(C)=O)CC2)cc1 (configuration not stated)	7	101	102	23	nt	nt
CCn1c(=O)n(CC)c2cc(N3CCCC3)c(NC(=O)c3cccc(Cl)c3)cc21	5	104	103	4	-7	0
COc1ccc(C2CC(C)=C(C#N)S(=O)(=O)C2C#N)cc1 (configuration not stated)	-9	102	104	4	nt	nt
CCN1/C(=C/C=C/C=C/C=C/c2sc3ccccc3[n+]2CC)Sc2ccccc21	-15	30*[inhibitor]	72*[inhibitor]	55*	26	8	MEKK2wt confirm=136;MEKK2mut confirm=60;MEKK3 confirm=61*
Cc1cc(C)cc(OCC(=O)Nc2ccc3c(c2)C(=O)c2ccccc2C3=O)c1	0	139*	104	97*	6	6	MEKK2wt confirm=95;MEKK2mut confirm=0;MEKK3 confirm=97
CCOC(=O)c1cc(COc2cc(Cl)cc(Cl)c2)on1	6	102	98	nt	nt	nt
COc1ccc(-n2c(SCC(=O)N/N=C(\C)c3cccnc3)nc3ccccc3c2=O)cc1	-6	87	88	0	nt	nt
COc1ccc(N2C(=O)c3ccc(C(=O)Nc4ccc(NC(C)=O)cc4)cc3C2=O)cc1	9	103	107	3	nt	nt
CC12CCC(=O)N1C(C(=O)OCC(=O)Nc1ccc(S(N)(=O)=O)cc1)CS2 (configuration not stated)	10	104	49*[inhibitor]	0	-1	-5	MEKK2wt confirm=100;MEKK2mut confirm=-5;MEKK3 confirm=99
CCN(CC(=O)Nc1c(F)cccc1F)C(=O)CCNS(=O)(=O)c1ccc(C)c(C)c1	nt	nt	nt	58*	-4	0
Cc1ccccc1C(=O)NC1CCN(C(=O)Nc2ccccc2Cl)CC1	4	103	101	-25	nt	nt
COc1ccc(CCN2CC(C(=O)NCCc3ccc(C(F)(F)F)cc3)CCC2=O)cc1 (configuration not stated)	2	101	104	-3	nt	nt
COc1ccc(CC(=O)N(C)Cc2ccc(Cl)cc2)cc1S(=O)(=O)N1CCOCC1	nt	nt	nt	64*	16	0
COc1ccc(NS(=O)(=O)c2ccc(Br)cc2)cn1	0	103	97	57*	-2	-4
OC1COCOC1C(O)C1OCOCC1O (configuration not stated)	nt	nt	nt	8	nt	nt
Cc1ccc2[nH]c(=O)c(CN(CCCN3CCOCC3)C(=O)NC3CCCCC3)cc2c1	-4	100	98	-19	-9	-6
CCn1c(=O)n(CC(=O)Nc2cc(OC)c(OC)c(OC)c2)c(=O)c2ccccc21	3	99	101	14	-13	-4
SMILES	MEKK2mut PB1 HTS	MEKK3 PB1 HTS	MEKK2wt PB1 HTS	Arrestin-AP2 inh	Arr AP2 CP1	GST-FITC bead	others
CCOC(=O)C1CCN(C(=O)c2ccc(N3CCOCC3)c([N+](=O)[O-])c2)CC1	nt	nt	nt	64*	-7	-3
CCOC(=O)c1cnn(-c2ccc(C(C)C)cc2)c1NC(=O)C1CCC1	7	107	107	99*	-4	0
NC(N)=N/N=C/c1ccccc1Cl	-3	93	106	18	nt	nt
COc1cc2c(cc1NC(=O)Nc1cccc(C)c1)oc1ccccc12	30*	106	150*	3	14	7	MEKK2wt confirm=6.0*[inhibitor];MEKK2mut confirm=41;MEKK3 confirm=101
O=C(N/N=C/c1cccc([N+](=O)[O-])c1)c1cc2ccccc2o1	-1	69*[inhibitor]	91	107*	2	-1	MEKK2wt confirm=92;MEKK2mut confirm=1;MEKK3 confirm=92
COc1ccc(CN(Cc2cc3cc4c(cc3[nH]c2=O)OCO4)C(=O)NC2CCCCC2)cc1	3	106	97	-1	3	-5
Cc1cccc(C(=O)Nc2cccc(OC(=O)c3cccc(C)c3)c2)c1	12	109	115	-2	nt	nt
COc1ccc(OC)c(NC(=O)c2cccc(S(=O)(=O)N(Cc3ccccc3)c3ccccc3OC)c2)c1	3	106	108	40	nt	nt
CCOC(=O)N1CCN(S(=O)(=O)c2ccc(Cl)cc2)CC1	13	113	118	66*	-5	-6
Cc1cc(NC(=O)c2ccc(N3CCCC3)c([N+](=O)[O-])c2)no1	-1	101	96	98*	-3	23
COc1ccc(OCC(=O)Nc2cc3oc4ccccc4c3cc2OC)cc1	3	108	108	28	1	19
CCS(=O)(=O)c1nc(S(=O)(=O)c2ccc(Cl)cc2)c(N2CCN(CCO)CC2)s1	4	107	105	23	nt	nt
O=C(O)c1ccc2c(c1)C1C=CCC1C(c1cc3c(cc1Br)OCO3)N2 (configuration not stated)	-6	100	98	3	nt	nt
COc1ccc(NC(=O)Nc2cnccn2)cc1OC	7	100	102	-9	-3	8
COc1cc2c(cc1NC(=O)Nc1ccc(C)cc1)oc1ccccc12	24*	113	141*	12	-8	9	MEKK2wt confirm=132;MEKK2mut confirm=-1;MEKK3 confirm=95

From PubChem
